Assay results as given in ChEMBL document CHEMBL4130443, “Targeting breast cancer stem cells by novel HDAC3-selective inhibitors” (Eur J Med Chem, 2017).
Active and inactive are the calls of the source. No cut-off for these calls is given here.

Columns and labels:
[1] = molecular target: T1, Protein deacetylase HDAC6 (Homo sapiens) (UniProt Q9UBN7); assay: Inhibition of human HDAC6 at 1 uM using p53 (379 to 382 residues) derived fluorogenic peptide RHKKAc
T1 sequence (whole entry): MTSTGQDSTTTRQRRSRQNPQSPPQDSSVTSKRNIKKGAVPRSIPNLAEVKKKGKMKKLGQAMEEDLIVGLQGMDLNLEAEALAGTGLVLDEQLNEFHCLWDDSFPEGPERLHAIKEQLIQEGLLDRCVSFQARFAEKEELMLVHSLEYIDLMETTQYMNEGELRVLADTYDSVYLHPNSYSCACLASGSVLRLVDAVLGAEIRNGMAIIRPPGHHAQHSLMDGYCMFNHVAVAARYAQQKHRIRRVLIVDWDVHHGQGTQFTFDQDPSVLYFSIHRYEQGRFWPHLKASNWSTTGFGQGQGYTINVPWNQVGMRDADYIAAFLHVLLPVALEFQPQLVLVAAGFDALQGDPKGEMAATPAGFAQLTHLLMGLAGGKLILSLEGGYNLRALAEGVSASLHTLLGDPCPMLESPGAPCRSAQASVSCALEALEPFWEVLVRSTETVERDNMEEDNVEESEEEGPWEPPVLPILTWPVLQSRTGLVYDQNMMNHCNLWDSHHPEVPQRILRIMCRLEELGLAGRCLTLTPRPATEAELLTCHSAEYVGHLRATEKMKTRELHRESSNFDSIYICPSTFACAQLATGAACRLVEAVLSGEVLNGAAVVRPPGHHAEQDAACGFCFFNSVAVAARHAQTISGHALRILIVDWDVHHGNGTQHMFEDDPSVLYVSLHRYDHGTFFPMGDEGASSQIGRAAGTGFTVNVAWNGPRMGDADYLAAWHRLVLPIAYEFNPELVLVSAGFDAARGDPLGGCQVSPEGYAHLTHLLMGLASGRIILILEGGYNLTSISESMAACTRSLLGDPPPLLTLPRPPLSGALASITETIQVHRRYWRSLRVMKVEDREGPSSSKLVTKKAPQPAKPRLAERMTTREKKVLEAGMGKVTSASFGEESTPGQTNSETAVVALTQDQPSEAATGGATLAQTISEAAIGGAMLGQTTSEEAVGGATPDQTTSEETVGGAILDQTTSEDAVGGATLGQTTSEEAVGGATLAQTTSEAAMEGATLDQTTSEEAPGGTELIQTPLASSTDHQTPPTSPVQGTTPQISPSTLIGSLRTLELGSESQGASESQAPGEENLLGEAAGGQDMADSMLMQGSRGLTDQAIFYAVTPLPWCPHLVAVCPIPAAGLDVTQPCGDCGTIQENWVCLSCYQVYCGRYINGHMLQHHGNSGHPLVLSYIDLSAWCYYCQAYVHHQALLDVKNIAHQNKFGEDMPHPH
Summary of the method: (§1)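 Isoform profiling run by a commercial vendor with compounds at 1 µM. Values are percent inhibition, each the average of two determinations.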

[2] = molecular target: T2, Histone deacetylase 8 (Homo sapiens) (UniProt Q9BY41); assay: Inhibition of human HDAC8 at 1 uM using p53 (379 to 382 residues) derived fluorogenic peptide RHKAcKAc; summary of the method: as §1
T2 sequence (whole entry): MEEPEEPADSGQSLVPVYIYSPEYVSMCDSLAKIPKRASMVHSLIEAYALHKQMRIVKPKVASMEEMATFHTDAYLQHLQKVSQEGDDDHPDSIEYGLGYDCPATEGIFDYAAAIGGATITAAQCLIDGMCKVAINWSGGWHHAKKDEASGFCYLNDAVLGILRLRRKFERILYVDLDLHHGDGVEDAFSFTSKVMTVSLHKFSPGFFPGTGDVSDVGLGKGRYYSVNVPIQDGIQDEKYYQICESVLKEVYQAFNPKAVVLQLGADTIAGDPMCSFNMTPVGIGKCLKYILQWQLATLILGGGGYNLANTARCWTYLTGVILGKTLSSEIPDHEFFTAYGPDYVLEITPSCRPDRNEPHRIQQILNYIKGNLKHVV

[3] = molecular target: T3, Histone deacetylase 2 (Homo sapiens, UniProt Q92769); assay: Inhibition of human HDAC2 at 1 uM using p53 (379 to 382 residues) derived fluorogenic peptide RHKKAc; summary of the method: as §1
[4] = molecular target: Histone deacetylase 5 (Homo sapiens) (UniProt Q9UQL6); assay: Inhibition of human HDAC5 at 1 uM using Boc-Lys(trifluoroacetyl)-AMC substrate; summary of the method: as §1
[5] = molecular target: T4, Histone deacetylase 1 (Homo sapiens, UniProt Q13547); assay: Inhibition of human HDAC1 at 1 uM using p53 (379 to 382 residues) derived fluorogenic peptide RHKKAc; summary of the method: as §1
[6] = molecular target: Histone deacetylase 4 (Homo sapiens) (UniProt P56524); assay: Inhibition of human HDAC4 at 1 uM using Boc-Lys(trifluoroacetyl)-AMC substrate; summary of the method: as §1
[7] = molecular target: Histone deacetylase 3/Nuclear receptor corepressor 2 (HDAC3/NCoR2) (Homo sapiens) (UniProt O15379+Q9Y618); assay: Inhibition of human HDAC3/NCOR2 at 1 uM using p53 (379 to 382 residues) derived fluorogenic peptide RHKKAc; assay type: protein-complex assay; summary of the method: as §1
[8] = molecular target: T4, Histone deacetylase 1; assay: Inhibition of human HDAC1 using p53 (379 to 382 residues) derived fluorogenic peptide RHKKAc
[9] = molecular target: Histone deacetylase 3/Nuclear receptor corepressor 2 (HDAC3/NCoR2) (Homo sapiens, UniProt O15379); assay: Inhibition of human HDAC3/NCOR2 using p53 (379 to 382 residues) derived fluorogenic peptide RHKKAc; assay type: protein-complex assay
[10] = molecular target: T3, Histone deacetylase 2; assay: Inhibition of human HDAC2 using p53 (379 to 382 residues) derived fluorogenic peptide RHKKAc
[11] = molecular target: T1, Protein deacetylase HDAC6 (Homo sapiens); assay: Inhibition of HDAC6 in human MDA-MB-231 cells assessed as increase in histone H3K9 acetylation at 0.1 to 2.5uM incubated for 48 hrs by Western blot method; assay type: cell-based; settings: in the assay text read “tubulin acetylation” for “histone H3K9 acetylation”
Summary of the method: (§2)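 Cells treated 48 h at the indicated concentrations, with a reference HDAC inhibitor at 0.25 µM as positive control on each blot. Lysed in 1% SDS, 10 mM EDTA, 50 mM Tris-HCl pH 8.1 with protease/phosphatase inhibitors, then sonicated. Equal protein by SDS-PAGE on nitrocellulose. Primary antibodies 1:1000 overnight at 4°C, HRP secondary, ECL. Blots for pan-H3 and H3K9 acetylation, tubulin acetylation and Notch1.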

[12] = molecular target: T2, Histone deacetylase 8 (Homo sapiens); assay: Inhibition of HDAC8 in human MDA-MB-231 cells assessed as reduction in Notch1 expression at 0.1 to 2.5uM incubated for 48 hrs by Western blot method; assay type: cell-based; summary of the method: as §2
[13] = species on record: Homo sapiens; assay: Selectivity index, ratio of IC50 for human HDAC1 to IC50 for human HDAC3

T3 sequence (Q92769 whole entry, the tested form may be a part): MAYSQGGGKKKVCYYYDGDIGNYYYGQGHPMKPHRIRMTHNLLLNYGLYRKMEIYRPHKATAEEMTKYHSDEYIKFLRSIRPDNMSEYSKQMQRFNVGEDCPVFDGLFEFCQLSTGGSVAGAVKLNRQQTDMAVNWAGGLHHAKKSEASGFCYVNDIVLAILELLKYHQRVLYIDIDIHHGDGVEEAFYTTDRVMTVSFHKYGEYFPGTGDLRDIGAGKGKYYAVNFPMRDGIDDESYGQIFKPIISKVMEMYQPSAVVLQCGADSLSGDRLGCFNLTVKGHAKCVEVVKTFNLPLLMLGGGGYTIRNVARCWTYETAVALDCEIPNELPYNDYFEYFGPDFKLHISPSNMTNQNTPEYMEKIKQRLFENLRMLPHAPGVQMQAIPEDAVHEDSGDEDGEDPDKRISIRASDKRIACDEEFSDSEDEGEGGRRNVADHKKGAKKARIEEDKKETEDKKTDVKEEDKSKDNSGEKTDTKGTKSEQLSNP
Chain of Histone deacetylase 4 (Homo sapiens) (P56524 whole entry, the tested form may be a part): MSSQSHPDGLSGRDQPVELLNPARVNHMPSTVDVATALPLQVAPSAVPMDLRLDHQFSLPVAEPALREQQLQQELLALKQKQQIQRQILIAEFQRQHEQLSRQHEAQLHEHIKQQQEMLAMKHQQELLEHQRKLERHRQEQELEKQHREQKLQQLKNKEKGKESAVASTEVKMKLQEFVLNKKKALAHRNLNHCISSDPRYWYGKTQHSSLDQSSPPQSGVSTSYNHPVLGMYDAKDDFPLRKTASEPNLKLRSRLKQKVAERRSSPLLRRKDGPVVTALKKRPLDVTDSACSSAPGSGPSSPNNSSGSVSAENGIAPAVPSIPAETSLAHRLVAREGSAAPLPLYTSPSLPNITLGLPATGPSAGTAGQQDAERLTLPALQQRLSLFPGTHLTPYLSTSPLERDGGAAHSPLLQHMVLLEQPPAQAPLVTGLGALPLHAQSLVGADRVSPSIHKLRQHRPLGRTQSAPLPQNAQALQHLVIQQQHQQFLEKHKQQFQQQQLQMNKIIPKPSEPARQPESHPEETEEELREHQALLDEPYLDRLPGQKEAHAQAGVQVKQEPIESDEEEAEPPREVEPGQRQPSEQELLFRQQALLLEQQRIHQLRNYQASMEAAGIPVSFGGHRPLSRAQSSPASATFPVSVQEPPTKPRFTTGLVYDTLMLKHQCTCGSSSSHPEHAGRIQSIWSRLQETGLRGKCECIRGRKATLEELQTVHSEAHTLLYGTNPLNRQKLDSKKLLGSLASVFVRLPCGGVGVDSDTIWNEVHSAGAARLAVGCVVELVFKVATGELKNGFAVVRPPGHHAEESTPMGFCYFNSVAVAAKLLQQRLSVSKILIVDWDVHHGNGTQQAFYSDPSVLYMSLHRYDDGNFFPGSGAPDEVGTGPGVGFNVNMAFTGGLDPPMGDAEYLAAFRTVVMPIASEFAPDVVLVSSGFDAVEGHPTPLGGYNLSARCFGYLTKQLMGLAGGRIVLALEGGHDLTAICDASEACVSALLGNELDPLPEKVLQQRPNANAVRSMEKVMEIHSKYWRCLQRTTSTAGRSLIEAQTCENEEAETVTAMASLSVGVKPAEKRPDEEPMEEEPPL
Chain of Histone deacetylase 5 (Homo sapiens) (Q9UQL6 whole entry, the tested form may be a part): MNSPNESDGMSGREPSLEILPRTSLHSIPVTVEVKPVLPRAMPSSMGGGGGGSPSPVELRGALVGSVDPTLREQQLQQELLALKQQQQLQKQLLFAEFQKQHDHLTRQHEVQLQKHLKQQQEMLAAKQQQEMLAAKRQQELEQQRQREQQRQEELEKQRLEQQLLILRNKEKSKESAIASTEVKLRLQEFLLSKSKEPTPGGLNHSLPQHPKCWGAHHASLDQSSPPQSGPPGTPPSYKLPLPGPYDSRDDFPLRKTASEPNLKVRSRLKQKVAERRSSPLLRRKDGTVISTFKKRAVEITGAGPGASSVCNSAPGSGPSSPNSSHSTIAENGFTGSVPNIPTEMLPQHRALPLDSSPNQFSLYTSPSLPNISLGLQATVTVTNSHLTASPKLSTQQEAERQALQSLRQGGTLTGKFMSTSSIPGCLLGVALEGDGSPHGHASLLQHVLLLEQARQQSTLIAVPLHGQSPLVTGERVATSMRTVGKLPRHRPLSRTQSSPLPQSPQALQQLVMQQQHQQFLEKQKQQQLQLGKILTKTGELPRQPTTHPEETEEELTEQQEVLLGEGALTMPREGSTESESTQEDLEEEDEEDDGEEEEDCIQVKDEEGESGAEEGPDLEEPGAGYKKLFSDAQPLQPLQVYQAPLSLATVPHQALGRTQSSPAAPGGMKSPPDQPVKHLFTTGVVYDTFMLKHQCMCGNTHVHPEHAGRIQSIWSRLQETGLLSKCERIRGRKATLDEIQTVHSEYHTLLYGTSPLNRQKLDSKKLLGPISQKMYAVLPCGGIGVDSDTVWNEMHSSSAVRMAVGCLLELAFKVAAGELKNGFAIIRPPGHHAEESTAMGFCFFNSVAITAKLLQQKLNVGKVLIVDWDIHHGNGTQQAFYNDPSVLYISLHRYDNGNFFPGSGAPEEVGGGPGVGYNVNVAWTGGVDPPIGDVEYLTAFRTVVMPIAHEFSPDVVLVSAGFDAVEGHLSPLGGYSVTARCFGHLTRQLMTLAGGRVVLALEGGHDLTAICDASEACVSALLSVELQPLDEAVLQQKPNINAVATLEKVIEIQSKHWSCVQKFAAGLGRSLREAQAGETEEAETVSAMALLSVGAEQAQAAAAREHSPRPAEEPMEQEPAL
T4 sequence (Q13547 whole entry, the tested form may be a part): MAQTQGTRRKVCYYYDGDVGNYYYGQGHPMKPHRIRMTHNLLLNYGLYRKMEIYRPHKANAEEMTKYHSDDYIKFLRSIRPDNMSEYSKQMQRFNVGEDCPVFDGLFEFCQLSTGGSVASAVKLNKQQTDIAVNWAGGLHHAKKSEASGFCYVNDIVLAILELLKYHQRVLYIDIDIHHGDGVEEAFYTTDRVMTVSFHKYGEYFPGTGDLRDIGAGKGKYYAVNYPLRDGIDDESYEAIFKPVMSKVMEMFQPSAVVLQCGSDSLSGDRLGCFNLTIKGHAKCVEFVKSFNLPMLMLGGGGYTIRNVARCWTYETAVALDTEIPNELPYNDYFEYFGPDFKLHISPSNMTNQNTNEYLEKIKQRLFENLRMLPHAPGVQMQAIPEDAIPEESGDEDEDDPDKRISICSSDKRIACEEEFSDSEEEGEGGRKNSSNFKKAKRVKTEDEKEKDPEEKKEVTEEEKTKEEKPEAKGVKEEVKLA

Row | SMILES | inhibition [1] | inhibition [2] | inhibition [3] | inhibition [4] | inhibition [5] | inhibition [6] | inhibition [7] | IC50 [8] | IC50 [9] | IC50 [10] | inhibition [11] | inhibition [12] | Ratio IC50 [13]
1 | CC(C)[C@@H](C(=O)Nc1ccc(C(=O)Nc2ccc(C(F)(F)F)cc2N)cc1)c1ccccc1 | 0% | 0% | 4% | 0% | 6% | 3% | 0% |  |  |  |  |  | 
2 | Nc1cc(F)ccc1NC(=O)c1ccc(NC(=O)Cc2ccccc2)cn1 |  |  |  |  |  |  |  | 1100 nM | 520 nM | 2000 nM |  |  | 
3 | Nc1cc(F)ccc1NC(=O)c1ccc(NC(=O)Cc2ccc(C(F)(F)F)cc2)cn1 |  |  |  |  |  |  |  | > 10000 nM | > 10000 nM | > 10000 nM |  |  | 
4 | C[C@H](C(=O)Nc1ccc(C(=O)Nc2ccc(F)cc2N)nc1)c1ccccc1 |  |  |  |  |  |  |  | 1400 nM | 130 nM | 2000 nM | inactive | inactive | 
5 | CC(C)[C@@H](C(=O)Nc1ccc(C(=O)Nc2ccc(F)cc2N)cn1)c1ccccc1 |  |  |  |  |  |  |  | > 10000 nM | 1700 nM | 8400 nM |  |  | 
6 | Nc1cc(F)ccc1NC(=O)c1ccc(NC(=O)Cc2ccc(F)cc2)cn1 |  |  |  |  |  |  |  | 370 nM | 390 nM | 3000 nM |  |  | 
7 | Nc1cc(F)ccc1NC(=O)c1ccc(NC(=O)[C@@H]2C[C@@H]2c2ccccc2)cc1 (relative stereo) |  |  |  |  |  |  |  | 1300 nM | 200 nM | 2100 nM |  |  | 
8 | Nc1cc(F)ccc1NC(=O)c1ccc(NC(=O)CCc2ccccc2)cc1 |  |  |  |  |  |  |  | 1200 nM | 800 nM | 1100 nM |  |  | 
9 | C[C@H](C(=O)Nc1ccc(C(=O)Nc2ccc(F)cc2N)cc1)c1ccccc1 |  |  |  |  |  |  |  | 3200 nM | 230 nM | 3400 nM |  |  | 13
10 | CC(C)[C@H](C(=O)Nc1ccc(C(=O)Nc2ccc(F)cc2N)nc1)c1ccccc1 |  |  |  |  |  |  |  | 1500 nM | 300 nM | 2500 nM | inactive | inactive | 
11 | Nc1cc(F)ccc1NC(=O)c1ccc(NC(=O)Cc2ccc(C(F)(F)F)cc2)cc1 | 0% | 5% | 32% | 0% | 41% | 0% | 36% | 1500 nM | 200 nM | 1300 nM |  |  | 
12 | CC[C@H](C(=O)Nc1ccc(C(=O)Nc2ccc(F)cc2N)cc1)c1ccccc1 |  |  |  |  |  |  |  | 2500 nM | 170 nM | 4800 nM |  |  | 14.7
13 | Nc1cc(F)ccc1NC(=O)c1ccc(NC(=O)C2CC2c2ccccc2)cn1 (stereo unspecified) |  |  |  |  |  |  |  | 1200 nM | 1000 nM | 4900 nM |  |  | 
14 | CC[C@@H](C(=O)Nc1ccc(C(=O)Nc2ccc(F)cc2N)nc1)c1ccccc1 |  |  |  |  |  |  |  | 300 nM | 60 nM | 630 nM | inactive | inactive | 
15 | CC(C)(C(=O)Nc1ccc(C(=O)Nc2ccccc2N)cc1)c1ccccc1 | 4% | 0% | 34% | 0% | 49% | 6% | 36% |  |  |  |  |  | 
16 | CC[C@@H](C(=O)Nc1ccc(C(=O)Nc2ccc(F)cc2N)cc1)c1ccccc1 |  |  |  |  |  |  |  | 1200 nM | 110 nM | 1200 nM |  |  | 10.9
17 | Nc1cc(F)ccc1NC(=O)c1ccc(NC(=O)Cc2ccc(F)cc2)cc1 |  |  |  |  |  |  |  | 5500 nM | 200 nM | 2700 nM |  |  | 
18 | CC[C@H](C(=O)Nc1ccc(C(=O)Nc2ccc(F)cc2N)nc1)c1ccccc1 |  |  |  |  |  |  |  | 610 nM | 530 nM | 4200 nM |  |  | 
19 | Nc1ccccc1NC(=O)c1ccc(NC(=O)Cc2ccc(C(F)(F)F)cc2)cc1 | 0% | 0% | 38% | 0% | 78% | 0% | 33% |  |  |  |  |  | 
20 | C[C@@H](C(=O)Nc1ccc(C(=O)Nc2ccc(F)cc2N)nc1)c1ccccc1 |  |  |  |  |  |  |  | 760 nM | 580 nM | 3000 nM | inactive | inactive | 
21 | Nc1cc(F)ccc1NC(=O)c1ccc(NC(=O)C2CC2c2ccccc2)cc1 (stereo unspecified) | 0% | 14% | 9% | 3% | 0% | 0% | 82% | > 10000 nM | 200 nM | > 10000 nM |  |  | 
22 | Nc1cc(F)ccc1NC(=O)c1ccc(NC(=O)CCc2ccccc2)cn1 |  |  | inactive |  | inactive |  | inactive | 1300 nM | > 10000 nM | 7800 nM |  |  | 
